Test results: ChEMBL document CHEMBL1148523, “Synthesis and biological evaluation of novel pyridazinone-based alpha4 integrin receptor antagonists” (J Med Chem, 2006)
pIC50: −log10 of the molar value.

What was measured:
Integrin alpha-4/beta-1 = Integrin alpha-4/beta-1 (Homo sapiens, UniProt P05556+P13612); experiment: Inhibition of binding of alpha4beta1 integrin receptor expressed in human Ramos cells to immobilized VCAM1; type: cell-based
Integrin alpha-4/beta-7 = biological target: T1, Integrin alpha-4/beta-7 (Homo sapiens, UniProt P13612+P26010); experiment: Inhibition of binding of alpha-4-beta-7 integrin receptor expressed in human K562 cells to immobilized MAdCAM1; type: cell-based
T1 sequence (P13612 whole entry): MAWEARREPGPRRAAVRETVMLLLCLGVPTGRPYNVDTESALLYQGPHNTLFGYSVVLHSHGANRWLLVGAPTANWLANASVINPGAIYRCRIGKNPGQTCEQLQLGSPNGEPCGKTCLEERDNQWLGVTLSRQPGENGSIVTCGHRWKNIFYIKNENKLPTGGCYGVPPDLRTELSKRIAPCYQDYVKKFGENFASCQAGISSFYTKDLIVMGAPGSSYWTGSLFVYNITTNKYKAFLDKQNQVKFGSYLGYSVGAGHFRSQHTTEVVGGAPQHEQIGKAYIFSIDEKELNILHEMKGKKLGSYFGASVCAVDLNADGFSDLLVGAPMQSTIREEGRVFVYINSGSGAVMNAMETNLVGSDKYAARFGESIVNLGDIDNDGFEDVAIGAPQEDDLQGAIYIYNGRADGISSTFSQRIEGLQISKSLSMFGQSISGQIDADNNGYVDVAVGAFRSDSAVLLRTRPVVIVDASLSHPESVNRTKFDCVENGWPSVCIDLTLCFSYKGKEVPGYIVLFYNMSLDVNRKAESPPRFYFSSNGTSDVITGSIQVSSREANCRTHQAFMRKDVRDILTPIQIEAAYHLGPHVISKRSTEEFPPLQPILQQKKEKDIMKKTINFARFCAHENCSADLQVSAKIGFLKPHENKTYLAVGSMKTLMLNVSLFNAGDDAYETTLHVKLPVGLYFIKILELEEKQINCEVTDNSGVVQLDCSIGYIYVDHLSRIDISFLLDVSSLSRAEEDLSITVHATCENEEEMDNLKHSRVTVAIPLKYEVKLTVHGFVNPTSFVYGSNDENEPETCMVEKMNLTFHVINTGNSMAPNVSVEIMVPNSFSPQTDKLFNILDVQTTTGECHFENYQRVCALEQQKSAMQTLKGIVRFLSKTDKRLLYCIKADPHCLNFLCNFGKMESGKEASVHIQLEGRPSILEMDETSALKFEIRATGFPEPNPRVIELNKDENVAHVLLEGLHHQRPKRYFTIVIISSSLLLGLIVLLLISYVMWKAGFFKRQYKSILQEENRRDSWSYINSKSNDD
T1 sequence (P26010 whole entry): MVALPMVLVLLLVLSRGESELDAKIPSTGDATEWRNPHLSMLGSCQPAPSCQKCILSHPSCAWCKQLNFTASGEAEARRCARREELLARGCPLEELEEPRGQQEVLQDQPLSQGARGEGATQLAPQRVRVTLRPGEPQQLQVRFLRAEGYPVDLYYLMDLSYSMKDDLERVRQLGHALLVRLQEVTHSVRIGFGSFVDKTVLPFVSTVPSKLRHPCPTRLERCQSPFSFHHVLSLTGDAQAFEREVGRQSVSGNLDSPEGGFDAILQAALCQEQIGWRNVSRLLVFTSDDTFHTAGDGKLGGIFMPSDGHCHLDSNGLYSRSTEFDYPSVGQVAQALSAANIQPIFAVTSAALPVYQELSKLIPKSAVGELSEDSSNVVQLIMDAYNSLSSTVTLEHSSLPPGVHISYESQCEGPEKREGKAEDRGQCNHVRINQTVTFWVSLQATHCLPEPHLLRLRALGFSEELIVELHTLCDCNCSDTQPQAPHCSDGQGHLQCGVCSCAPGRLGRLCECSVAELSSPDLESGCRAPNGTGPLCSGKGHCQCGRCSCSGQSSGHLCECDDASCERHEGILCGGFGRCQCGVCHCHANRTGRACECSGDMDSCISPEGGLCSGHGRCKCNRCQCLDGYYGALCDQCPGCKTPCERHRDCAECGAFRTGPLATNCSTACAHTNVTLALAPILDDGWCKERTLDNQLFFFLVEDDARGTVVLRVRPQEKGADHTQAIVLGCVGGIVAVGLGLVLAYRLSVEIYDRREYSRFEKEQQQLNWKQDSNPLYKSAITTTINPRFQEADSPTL

[1] = AUC in rat at 30 mg/kg, po; type: ADME, organism-based; parameters: dose 30 mg/kg, route oral; conditions: plasma
In short: (§1)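 Rats were given 3 mg/kg iv or 30 mg/kg by oral gavage (oral vehicle 10% PEG 400 in PBS, pH 7.0-7.5). Heparinized blood was sampled after dosing and the plasma stored at -70 °C. Analysis was by LC-MS-MS with multiple reaction monitoring, using plasma calibration standards of 0.01-10 µM (LOQ 0.01 µM). For ester prodrugs, the parent acid was quantified. AUC was taken after oral dosing and t1/2 after iv dosing.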

[2] = Half life in rat at 3 mg/kg, iv; type: ADME, organism-based; parameters: dose 3 mg/kg, route intravenous; conditions: in vivo; in short: as §1
[3] = Oral bioavailability in rat at 30 mg/kg, po and 3 mg/kg, iv; type: ADME, organism-based; conditions: in vivo; in short: as §1
Mus musculus = experiment: Inhibition of DSS-induced colitis in mouse at 60 mg/kg, po after 7 days; type: functional; conditions: 168 h
In short: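 Female Balb/c mice, 11-14 weeks old (n = 10/group), drank 5% DSS in tap water ad libitum for 7 days, freshly changed daily. Oral gavage at 60 mg/kg in 10% PEG 400 in D5W, or vehicle alone, began on the day of induction and continued twice daily for 7 days. Colons were then dissected. The macroscopic score combined colon shrinkage, stool consistency and colon damage.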

[4] = Inhibition of adhesion of human Ramos cell to TNF-alpha-stimulated HUVEC cells mediated by VCAM1; type: functional, cell-based
[5] = Inhibition of adhesion of human U937 cell to LPS-stimulated HUVEC cells mediated by ICAM1/VCAM1; type: functional, cell-based
[6] = Inhibition of adhesion of human HL60 cell to TNF-alpha-stimulated HUVEC cells mediated by ELAM1; type: functional, cell-based
[7] = Clearance in rat at 3 mg/kg, iv; type: ADME, organism-based; parameters: dose 3 mg/kg, route intravenous; conditions: in vivo; in short: as §1
[8] = Volume of distribution in rat at 3 mg/kg, iv; type: ADME, organism-based; parameters: dose 3 mg/kg, route intravenous; conditions: in vivo, read-out: Vdss; in short: as §1

Sequence of Integrin alpha-4/beta-1 (P05556 whole entry, one chain of several): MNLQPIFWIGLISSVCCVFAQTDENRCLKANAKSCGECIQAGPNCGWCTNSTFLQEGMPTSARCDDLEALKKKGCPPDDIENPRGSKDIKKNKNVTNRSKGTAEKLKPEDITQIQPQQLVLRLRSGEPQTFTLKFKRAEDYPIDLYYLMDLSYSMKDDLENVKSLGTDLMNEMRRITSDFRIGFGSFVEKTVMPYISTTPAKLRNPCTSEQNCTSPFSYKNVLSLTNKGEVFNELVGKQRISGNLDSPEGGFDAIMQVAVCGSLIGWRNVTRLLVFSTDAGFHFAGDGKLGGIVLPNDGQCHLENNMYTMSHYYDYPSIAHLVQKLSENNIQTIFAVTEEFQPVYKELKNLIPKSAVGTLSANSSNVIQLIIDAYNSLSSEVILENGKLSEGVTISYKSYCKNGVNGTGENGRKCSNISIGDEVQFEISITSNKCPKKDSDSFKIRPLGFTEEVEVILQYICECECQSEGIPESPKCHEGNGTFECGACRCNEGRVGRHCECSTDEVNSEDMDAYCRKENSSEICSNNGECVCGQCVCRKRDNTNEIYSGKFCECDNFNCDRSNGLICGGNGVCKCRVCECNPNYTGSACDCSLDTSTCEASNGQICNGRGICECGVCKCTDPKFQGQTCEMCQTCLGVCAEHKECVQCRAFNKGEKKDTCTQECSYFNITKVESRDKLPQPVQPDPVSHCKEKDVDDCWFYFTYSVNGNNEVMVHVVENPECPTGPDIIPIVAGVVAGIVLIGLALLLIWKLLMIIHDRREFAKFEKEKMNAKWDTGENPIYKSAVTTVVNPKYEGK

Work on CCOc1cnn(C)c(=O)c1-c1ccc(C[C@H](NC(=O)c2c(Cl)cccc2Cl)C(=O)O)cc1 yielded a pIC50 (Integrin alpha-4/beta-1) of 6.77 and a pIC50 (Integrin alpha-4/beta-7) of 8.70.
With COc1cnn(C2CCCCC2)c(=O)c1-c1ccc(C[C@H](NC(=O)c2c(Cl)cccc2Cl)C(=O)O)cc1 the pIC50 (Integrin alpha-4/beta-1) was less than 5.30 and the pIC50 (Integrin alpha-4/beta-7) was 6.48.
Molecule COc1cnnc(O)c1-c1ccc(C[C@H](NC(=O)c2c(Cl)cccc2Cl)C(=O)O)cc1 has a pIC50 (Integrin alpha-4/beta-1) of 6.00.
Work on Cn1ncc(OC2CCCCC2)c(-c2ccc(C[C@H](NC(=O)c3c(Cl)cccc3Cl)C(=O)O)cc2)c1=O yielded a pIC50 (Integrin alpha-4/beta-1) of 6.82.
With COc1cnn(C)c(=O)c1-c1ccc(C[C@H](NC(=O)OC(C)(C)C)C(=O)O)cc1 the pIC50 (Integrin alpha-4/beta-1) was less than 5.30.
Work on COc1cnn(CCO)c(=O)c1-c1ccc(C[C@H](NC(=O)OC(C)(C)C)C(=O)OCCO)cc1 yielded an AUC [1] of 51 µM·h, a half-life [2] of 66 min and a bioavailability [3] of 31%. The inhibition in vivo at 60 mg/kg (Mus musculus) was 54%.
Molecule COc1cnn(C)c(=O)c1-c1ccc(C[C@H](NC(=O)c2c(Cl)cccc2Cl)C(=O)O)cc1 has a pIC50 [4] of 7.37, a pIC50 [5] of 7.85 and a pIC50 [6] greater than 8.30. For the same molecule, the AUC [1] was 0.5 µM·h, the half-life [2] was 12 min and the bioavailability [3] was 1%. For the same molecule, the clearance [7] was 22 mL/min/kg and the Vd [8] was 0.4 L/kg.
Cn1ncc(O)c(-c2ccc(C[C@H](NC(=O)c3c(Cl)cccc3Cl)C(=O)O)cc2)c1=O showed a pIC50 (Integrin alpha-4/beta-7) of 7.31.
Molecule CCCN(C(=O)N[C@@H](Cc1ccc(-c2c(OC)cnn(C)c2=O)cc1)C(=O)O)c1ccccc1 has a pIC50 (Integrin alpha-4/beta-1) of less than 5.30.
With COc1cnn(CCO)c(=O)c1-c1ccc(C[C@H](NC(=O)c2c(Cl)cccc2Cl)C(=O)O)cc1 the pIC50 (Integrin alpha-4/beta-1) was 6.89.
For COc1cnn(Cc2ccccc2)c(=O)c1-c1ccc(C[C@H](NC(=O)c2c(Cl)cccc2Cl)C(=O)O)cc1, the pIC50 (Integrin alpha-4/beta-7) was 7.00.
COC(=O)N[C@@H](Cc1ccc(-c2c(OC)cnn(C)c2=O)cc1)C(=O)O showed a pIC50 (Integrin alpha-4/beta-1) of less than 5.30.
Molecule COc1cnn(CCO)c(=O)c1-c1ccc(C[C@H](NC(=O)OC(C)(C)C)C(=O)O)cc1 has an AUC [1] of 1.6 µM·h, a half-life [2] of 12 min and a pIC50 (Integrin alpha-4/beta-1) of less than 5.30. For the same molecule, the pIC50 (Integrin alpha-4/beta-7) was 6.96, the bioavailability [3] was 1% and the clearance [7] was 6 mL/min/kg. For the same molecule, the Vd [8] was 0.11 L/kg.
In the case of COc1cnn(C)c(=O)c1-c1ccc(C[C@H](NC(=O)N(C)CC(C)C)C(=O)OCCO)cc1, the AUC [1] was 47 µM·h, the half-life [2] was 24 min and the bioavailability [3] was 14%.
Work on COc1cnn(C)c(=O)c1-c1ccc(C[C@H](NC(=O)N(C)C)C(=O)O)cc1 yielded a pIC50 (Integrin alpha-4/beta-1) of less than 5.30 and a pIC50 (Integrin alpha-4/beta-7) of 5.82.
With Cn1ncc(OCCN2CCOCC2)c(-c2ccc(C[C@H](NC(=O)c3c(Cl)cccc3Cl)C(=O)O)cc2)c1=O the pIC50 (Integrin alpha-4/beta-1) was 7.18.
Molecule Cn1ncc(N2CCCC2)c(-c2ccc(C[C@H](NC(=O)c3c(Cl)cccc3Cl)C(=O)O)cc2)c1=O has a pIC50 (Integrin alpha-4/beta-1) of 6.96.
COc1cnn(C)c(=O)c1-c1ccc(C[C@H](NC(=O)N(C)CC(C)C)C(=O)O)cc1 showed an AUC [1] of 5.2 µM·h, a half-life [2] of 54 min and a pIC50 (Integrin alpha-4/beta-1) of 5.74. The bioavailability [3] was 3%, the clearance [7] was 7.8 mL/min/kg and the Vd [8] was 0.19 L/kg.
With Cn1ncc(OC(F)F)c(-c2ccc(C[C@H](NC(=O)c3c(Cl)cccc3Cl)C(=O)O)cc2)c1=O the pIC50 (Integrin alpha-4/beta-1) was 6.55 and the pIC50 (Integrin alpha-4/beta-7) was 8.10.
Molecule CCOC(=O)[C@H](Cc1ccc(-c2c(OC)cnn(C)c2=O)cc1)NC(=O)c1c(Cl)cccc1Cl has an AUC [1] of 2.3 µM·h and a bioavailability [3] of 4%.
For COC(=O)[C@H](Cc1ccc(-c2c(OC)cnn(C)c2=O)cc1)NC(=O)c1c(Cl)cccc1Cl, the AUC [1] was 1.7 µM·h, the half-life [2] was 42 min and the bioavailability [3] was 8%.
With COc1cnn(C)c(=O)c1-c1ccc(C[C@H](NC(=O)c2c(Cl)cccc2Cl)C(=O)OCCO)cc1 the AUC [1] was 3.3 µM·h, the half-life [2] was 60 min and the bioavailability [3] was 7%.
